DSG3 Ab inh – inhibitors of pemphigus antibody binding to DSG3, primary screen, biochemical, bead-based, flow cytometry, scFv-GFP. DSG3-coupled beads, scFv-anti-DSG3-GFP binding; active compounds read low. Desmoglein-3 (Homo sapiens), P32926. actives 0.48% (n = 310,000). binding (percent of control), % at 10 µM;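 active = binding more than 3 SD below its plate's average and above zero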;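 note: hits lower antibody fragment binding to DSG3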
TRPC4 PAM – positive allosteric modulators of TRPC4, primary screen, cell-based, mouse TRPC4beta, HEK293 mu-opioid, Fluo-4 calcium. Short transient receptor potential channel 4 (Mus musculus), Q9QUQ5. DAMGO EC20, Fluo-4 Ca2+ flux; active compounds read high. actives 0.42% (n = 310,000). B-score at 10 µM;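 active = B-score of calcium response area above 5 SD of library B-scores, with initial fluorescence ratio within 5 SD of library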
TRPC6 act – mouse TRPC6 channel activators, primary screen, cell-based, HEK293, membrane potential dye | HEK293-TRPC6 membrane potential dye fluorescence; active compounds read high | B-score at 10 µM | Short transient receptor potential channel 6 (Mus musculus), Q61143 | actives 0.13% (n = 310,000);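 active = B-score of the integrated fluorescence ratio above library mean plus 3 SD, and starting fluorescence ratio within library mean plus 5 SD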;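 note: higher score means more depolarization so channel activation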
Target sequence (Q61143 whole entry, looked up): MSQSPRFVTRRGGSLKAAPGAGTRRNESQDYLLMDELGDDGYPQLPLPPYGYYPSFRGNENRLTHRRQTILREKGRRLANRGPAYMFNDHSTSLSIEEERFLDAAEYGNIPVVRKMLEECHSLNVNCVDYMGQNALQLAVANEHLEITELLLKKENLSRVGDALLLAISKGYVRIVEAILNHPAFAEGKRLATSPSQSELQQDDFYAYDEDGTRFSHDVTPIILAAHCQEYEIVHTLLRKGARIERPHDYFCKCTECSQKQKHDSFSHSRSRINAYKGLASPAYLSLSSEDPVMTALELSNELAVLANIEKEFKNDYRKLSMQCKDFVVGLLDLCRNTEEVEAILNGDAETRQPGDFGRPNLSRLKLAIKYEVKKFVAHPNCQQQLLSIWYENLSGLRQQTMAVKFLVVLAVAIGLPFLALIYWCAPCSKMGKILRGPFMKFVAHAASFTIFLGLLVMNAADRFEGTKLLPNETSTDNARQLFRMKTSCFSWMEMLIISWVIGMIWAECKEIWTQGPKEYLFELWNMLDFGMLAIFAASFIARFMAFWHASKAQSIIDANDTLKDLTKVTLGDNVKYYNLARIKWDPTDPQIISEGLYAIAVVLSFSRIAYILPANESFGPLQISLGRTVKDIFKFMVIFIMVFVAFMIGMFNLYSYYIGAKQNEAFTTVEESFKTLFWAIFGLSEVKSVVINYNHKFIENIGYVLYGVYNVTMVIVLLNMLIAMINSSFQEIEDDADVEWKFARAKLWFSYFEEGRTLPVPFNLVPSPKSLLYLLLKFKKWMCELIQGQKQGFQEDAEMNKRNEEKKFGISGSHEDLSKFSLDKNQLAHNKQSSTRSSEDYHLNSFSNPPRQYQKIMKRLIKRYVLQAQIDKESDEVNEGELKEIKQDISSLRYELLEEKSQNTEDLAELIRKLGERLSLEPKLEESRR
TRPC6 inh – mouse TRPC6 channel inhibitors, primary screen, cell-based, HEK293, membrane potential dye | Short transient receptor potential channel 6 (Mus musculus), Q61143 | ACh-evoked depolarization; active compounds read low | B-score at 10 µM | actives 1.1% (n = 310,000);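 active = B-score under library mean minus 3 SD, initial fluorescence not abnormally high, positive integrated signal ratio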;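 note: B-score derived from integrated fluorescence ratio over the kinetic read; more negative B-score means stronger inhibition of depolarization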
TRPC4 block – inhibitors of mouse TRPC4 channel, primary screen, Fluo4 calcium, HEK293 TRPC4beta/mu-opioid cells | Short transient receptor potential channel 4 (Mus musculus), Q9QUQ5 | DAMGO-evoked Fluo4 calcium flux; active compounds read low | B-score at 10 µM | actives 0.39% (n = 300,000) | AID 2247, 2010;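 active = B-score over 3 SD under the library average, no early fluorescence shift, positive overall ratio signal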
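Assay system: Stable TRPC4beta/mu-opioid receptor HEK293 cells | Reagent: DAMGO in two steps, submaximal then maximal | Compound dosing: Single concentration per test compound | Signal: Fluo4 Ca2+ flux fluorescence | Evaluation: Per-well B score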
TRPC4 agonist – activators of mouse TRPC4 channel, primary screen, Fluo4 calcium, HEK293 TRPC4beta/mu-opioid cells; Short transient receptor potential channel 4 (Mus musculus), Q9QUQ5; AID 2237, 2010; B-score at 10 µM; actives 0.49% (n = 310,000); Fluo4 calcium fluorescence; active compounds read high;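 active = B-score above 5 SD of library B-scores, and initial fluorescence ratio not above library mean plus 5 SD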;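 note: positive B-score marks a calcium rise read as TRPC4 activation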
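Incubation: 45 min room-temperature Fluo4 loading, 110 s read / System: HEK293 cells stably co-expressing mouse TRPC4beta and mu-opioid receptor / Signal: Fluo4 fluorescence, kinetic / Control set: buffer (low) and maximal DAMGO (high) / Measure: integrated baseline-normalised fluorescence ratio, converted to per-well B score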
TRPC4 spec 2 – mouse TRPC4 off-target activity of TRPC6 inhibitors, second screen | inhibition, % at 10 µM | shares compounds with TRPC6 inh | AID 2776 | HEK293 TRPC4/MOR, membrane potential dye fluorescence; channel activated by saturating DAMGO dose | actives 42% (n = 920);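 active = compounds whose fluorescence signal differed from control wells by over 3 SD, either direction, in both duplicate plates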
TRPC4 spec – mouse TRPC4 modulation by TRPC6 hits, confirmation, selectivity assay for TRPC6 inhibitor project, cell-based, HEK293 TRPC4/mu-opioid, membrane potential dye; shares compounds with TRPC6 inh; membrane potential fluorescence; activity change, negative = inhibition, % at 10 µM; actives 61% (n = 920); AID 2777, 2010;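 active = rise or fall in signal beyond 3 SD of buffer-only wells in both replicate plates, either sign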;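 note: integrated kinetic ratio of fluorescence range over baseline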
HEK293 MPD ctr 2-1 – nonspecific membrane potential effects, parental HEK293, confirmation, counter-screen for TRPC6 inhibitor project, cell-based, second counter screen; parental HEK293 membrane potential dye fluorescence; maximal acetylcholine challenge after compound addition; actives 31% (n = 920); shares compounds with TRPC6 inh; signal change vs control, % at 10 µM;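 active = membrane potential signal moving either way by over 3 SD of the maximum-effect control, in both duplicate plates, meaning non-specific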
HEK293 MPD ctr-1 – membrane potential modulation in parental HEK293, confirmation, counter-screen for TRPC6 inhibitor project, cell-based | shares compounds with TRPC6 inh | parental HEK293 membrane potential dye fluorescence | membrane potential signal change, % at 10 µM | actives 60% (n = 920);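 active = membrane potential signal shifting up or down by more than 3 SD of buffer-only wells, on both duplicate plates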
HEK293 MPD ctr-2 – parental HEK293 membrane potential modulation, confirmation, counter-screen for TRPC6 modulator project, cell-based; shares compounds with TRPC6 inh; membrane potential dye fluorescence; membrane potential signal change, % at 10 µM; actives 51% (n = 2,400); AID 488924, 2010;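 active = membrane potential signal moves up or down beyond 5 SD from buffer-only wells, on both duplicate plates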
HEK293 MPD ctr 2-2 – second check of TRPC6 modulator effects in parental HEK293 cells; membrane potential dye fluorescence; after compound, maximal acetylcholine stimulation; inhibition, % at 10 µM; shares compounds with TRPC6 inh; AID 488926; actives 14% (n = 2,400);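 active = membrane potential signal drops by more than 5 SD from the mean control signal, in both duplicate plates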
TRPC4 ctr mod – TRPC4 modulation by TRPC6 hit compounds, confirmation, selectivity assay for TRPC6 modulator project, cell-based, HEK293 TRPC4/mu-opioid, membrane potential dye, mouse; actives 69% (n = 2,400); membrane potential fluorescence; percent change from control (negative = decrease, positive = increase), % at 10 µM; AID 488927, 2010; shares compounds with TRPC6 inh;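 active = membrane potential signal moved up or down beyond 5 SD of buffer control wells, in both duplicate plates, actives on both sides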
TRPC4 ctr inh 2 – second selectivity test of TRPC6 modulators against mouse TRPC4 | inhibition, % at 10 µM | shares compounds with TRPC6 inh | actives 55% (n = 2,400) | AID 488928 | HEK293 TRPC4/mu-opioid, membrane potential dye fluorescence; stimulated with maximal-effect DAMGO;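 active = drop in membrane potential signal beyond 5 SD of the control wells in both duplicate plates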;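 note: TRPC4 counter screen for TRPC6 hits run under conditions tuned for TRPC6 not TRPC4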
TRPC6 inh conf – mouse TRPC6 channel inhibitors, confirmation, HEK293 cells, membrane potential dye, duplicate | shares compounds with TRPC6 inh | ACh-evoked depolarization | inhibition, % at 10 µM | actives 43% (n = 3,300) | AID 488960, 2010;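 active = fluorescence ratio falls more than 5 SD below the full-stimulation control mean, in both duplicate runs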;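 note: integrated fluorescence ratio of peak minus minimum over baseline after agonist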
TRPC6 act confirm – mouse TRPC6 channel activators, confirmation, HEK293 cells, membrane potential dye, duplicate; shares compounds with TRPC6 inh; HEK293-TRPC6 membrane potential dye fluorescence, FDSS; activation, % at 10 µM; actives 11% (n = 2,800);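 active = ratio signal rise beyond 5 SD above unstimulated control wells' mean, seen in both duplicate runs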
Hits are given with their value; . = inactive; / = not tested or not shown. Compounds with a hit are over-represented: about 2.5% of the library has one in this group of screens.

SMILES	DSG3 Ab inh	TRPC4 PAM	TRPC6 act	TRPC6 inh	TRPC4 block	TRPC4 agonist	HEK293 MPD ctr-2	HEK293 MPD ctr 2-2	TRPC4 ctr mod	TRPC4 ctr inh 2	TRPC6 inh conf	TRPC6 act confirm	others
c1cncc(-c2nc(NCC3CCCO3)c3ccccc3n2)c1 (configuration not stated)	.	.	.	.	.	.	/	/	/	/	/	/
CNC(=O)Cn1c(C)cc(=O)c2cccc(C)c21	.	.	.	-6.2	.	.	-398%	.	-54%	30%	.	.
COc1ccc(C(C(=O)NC2CCCC2)N(CC2CCCO2)C(=O)Cn2nnc(-c3ccc(C)o3)n2)cc1 (configuration not stated)	.	.	.	-6.2	.	.	.	.	.	.	.	.
CCC(C(=O)Nc1ccc2c(c1)OCCO2)n1c(=O)[nH]c2ccccc2c1=O (configuration not stated)	.	.	.	.	.	.	/	/	/	/	/	/
CCOC(=O)N1CCN(C(=O)C(C)c2ccc([N+](=O)[O-])cc2)CC1 (configuration not stated)	.	.	.	.	.	.	/	/	/	/	/	/
CCCC(=O)NC(c1ccc2c(c1)OCO2)c1cc(Cl)c2cccnc2c1O (configuration not stated)	/	.	.	-5.8	.	.	118%	.	.	.	.	.
O=C(Nc1cccc(NC(=O)c2ccc(Br)o2)n1)c1ccc(Br)o1	.	.	.	-6.32	.	.	.	.	.	.	.	.

Assay outcomes from PubChem BioAssay.
